Screens from PubChem.
Sampled rows, rich in hits. Any-hit rate of the full collection: about 2.6%.
Vif imaging: inhibitors of HIV Vif; AID 602346; inhibition, % at 7.49 µM; HEK293T cells, Vif self-association by quenched fluorescence, imaging, 24 h; 340,000 compounds, 0.35% hits; in the data active = inhibition above about 50%, passing the limit was not always enough; inconclusive = no clear call, values can overlap the other calls; inactive = below about 31%
FN deposit inh: fibronectin deposition inhibition | AH1F fibroblasts, Alexa488-fibronectin deposition fluorescence, overnight | inhibition, % at 12.6 µM | 350,000 compounds, 0.086% hits | AID 743247;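 active = mean inhibition across replicates of 30% or more, regardless of how many single replicates reach that level; inconclusive = mean under 30% yet at least half of replicates reach 30%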;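 also: positive control wells lacked labelled fibronectin entirely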
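Material: AH1F fibroblast monolayer depositing Alexa488-labelled fibronectin into matrix | Input: 10000 AH1F cells/well | Medium: DMEM plus 2% serum, read in PBS | Reagent: Alexa488-fibronectin, 24 nM final in well | Compound dosing: One dose per compound, pinned | Schedule: 1 h adhesion, overnight exposure | Measured by: Fluorescence at 485 nm excitation, 525 nm emission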
miR-122 sensor: miR-122 inhibition in Huh7 cells | AID 602342 | 340,000 compounds, 0.3% hits | Huh7 miR-122 Renilla luciferase sensor, 48 h; neutral wells = 0, positive control = 100 | activation (reporter increase), % at 12.5 µM;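 active = mean replicate activation score at least 90 and every replicate individually at or above 90; inconclusive = only one of the two criteria met; inactive = neither criterion met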;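 also: higher luciferase means less miR-122 activity so hits act as miR-122 inhibitors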
rRNA inh HTS: inhibitors of bacterial rRNA selective over humanized ribosomes; AID 720706; E. coli WT GFP vs humanized-ribosome RFP mutants, fluorescence, 24 h; active compounds read low; DMSO median 0, no signal -100; GFP signal change (wild-type ribosome), % (no concentration beside the values); 350,000 compounds, 1.6% hits;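 active = significant combined selectivity score with lowered wild-type GFP, culture density cut under 30%, mutant RFP and density less affected; inactive = any of these conditions unmet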
S100A4 MyoIIA: inhibitors of human S100A4 binding to myosin IIA peptide | P26447 | S100A4/TAMRA-MyoIIA peptide fluorescence polarization | inhibition, % at 10.7 µM | 360,000 compounds, 0.14% hits | AID 652163;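 active = mean inhibition of at least 70% across replicates, with every replicate also reaching that level; inconclusive = mean inhibition reaches 70% but some replicates fall short; inactive = mean inhibition below 70%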
Target sequence (P26447 whole entry, looked up): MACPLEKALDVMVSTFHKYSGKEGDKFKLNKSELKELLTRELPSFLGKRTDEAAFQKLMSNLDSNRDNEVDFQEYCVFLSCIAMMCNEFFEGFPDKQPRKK
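Material: human S100A4 monomer with TAMRA-labelled myosin IIA peptide; buffer or medium: HEPES pH 7.2 with CaCl2, KCl, NaCl, DTT, Triton; compound dosing: one concentration per compound; schedule: 5 min incubation before reading; benchmarks: neutral control DMSO, positive control TFP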
HIV Env fusion: HIV envelope-mediated fusion inhibition; HeLa-JRFL Env/CEM21 cell fusion, luciferase; 360,000 compounds, 1.1% hits; inhibition, % at 12.3 µM;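 active = mean replicate inhibition score of at least 50 and every replicate individually at or above 50; inconclusive = only one of the two criteria met; inactive = mean below 50 and not all replicates reaching 50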;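 also: 0% = plate neutral controls and 100% = maraviroc near 300 nM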
AID977621: wild-type E. coli growth inhibition versus H69 humanized strain – H69 mutant RFP, wild-type GFP, cherry-pick, dose response | shares compounds with rRNA inh HTS | 1,900 tested, under 10 active | activity change, negative = inhibition at 50 µM | AID 977621 | fluorescence, 24 h;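 active = Wild-type ribosome reporter drop at least double the humanized mutant ribosome reporter drop, growth loss under a set limit; inconclusive = no clear call, values can overlap the other calls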;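 also: wild-type GFP and H69 mutant RFP strains grown together 50/50 in each well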
AID977628: growth of wild-type and h24-humanized E. coli strains – h24 mutant RFP vs wild-type GFP, cherry-pick, dose response. E. coli WT GFP strain growth, fluorescence, 24 h. activity change, negative = inhibition at 50 µM. AID 977628. 1,900 tested, under 10 active. shares compounds with rRNA inh HTS;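 active = compound lowering the normal-ribosome reporter at least twice as much as the humanized-ribosome reporter, growth loss under a set limit; inconclusive = no clear call, values can overlap the other calls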;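 also: wild-type GFP and h24 humanized RFP strains co-cultured 1 to 1 per well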
* marks the source's active call; other numbers are inactive results; ? = inconclusive; nt = no result shown; [ ] = another dose, or the depositor's remark.

SMILES	Vif imaging	FN deposit inh	miR-122 sensor	rRNA inh HTS	S100A4 MyoIIA	HIV Env fusion	AID977621	AID977628
Cc1onc(-c2ccc3c(c2)OCO3)c1-c1ccc2[nH]ccc2c1	-3	1	-2	-17	-10	-6	nt	nt
C[C@H](CO)N1C[C@H](C)[C@H](CN(C)C(=O)Nc2cccc3ccccc23)OCCCC[C@H](C)Oc2ccc(NC(=O)Nc3cccc4ccccc34)cc2C1=O	nt	1	5[16.7 µM]	7	-14	-16[16.7 µM]	nt	nt
COc1cccc(C(=O)Nc2ccc3c(c2)C(=O)N(C)[C@H]2CC[C@@H](CC(=O)NCc4ccccc4F)O[C@@H]2CO3)c1	nt	-11	12[16.7 µM]	-3	nt	nt	nt	nt
CC(=O)C[C@H]1c2cc(C(F)(F)F)ccc2S(=O)(=O)N1Cc1ccccc1	-1	-5	nt	-16	-4	2	nt	nt
Cc1cccc(-c2ccc([C@@H]3[C@@H](CO)N4CCCCN(S(=O)(=O)c5ccccc5C)C[C@H]34)cc2)c1	nt	nt	2[16.7 µM]	-30	4	nt	-5	-4.3
COc1ccc(C(=O)CSc2nc3ccccc3n2CC(=O)c2ccccc2)cc1	-1	nt	20	-28*	?	nt	-1.4	-12
Cn1nc(C(=O)Nc2cccc(S(=O)(=O)N3CCCCC3)c2)c2ccccc2c1=O	9	6	-8	-17*	-10	-9	0.57	-0.87
O=C(O)CCCCCCCCc1cn(CC2CCCCC2)nn1	8	-4	-2	-21*	-3	-8	?	nt
CNC[C@H]1Oc2ccc(NC(=O)NC(C)C)cc2C(=O)N(C)C[C@H]1C	nt	2	nt	-1	nt	nt	nt	nt
CC(C)(C)c1cc(-c2n[nH]c(=S)n2-c2ccc(Cl)cc2)n[nH]1	-1	-2	nt	-31*	2	-8	?	nt
Nc1c(C(=O)O)cnc2nc(N3CCOCC3)nn12	-1	nt	nt	3	-3	0	nt	nt
C[C@H]1CN([C@@H](C)CO)C(=O)c2cc(N(C)C)ccc2O[C@H]1CN(C)S(=O)(=O)c1ccc(Cl)cc1	nt	nt	4[16.7 µM]	-2	1	nt	nt	nt
COc1cccc(S(=O)(=O)Nc2ccc3c(c2)[C@H]2C[C@@H](CC(=O)N[C@@H](C)c4ccccc4)O[C@H](CO)[C@H]2O3)c1	nt	nt	-2[16.7 µM]	-10	-3	4[16.7 µM]	nt	nt
COc1ccc(C#Cc2ccc3c(c2)O[C@H](CN(C)C(=O)CN2CCOCC2)[C@@H](C)CN([C@H](C)CO)S3(=O)=O)cc1	nt	nt	-21[16.7 µM]	-2	nt	-3[16.7 µM]	nt	nt
C[C@@H]1CN([C@H](C)CO)C(=O)c2cc(C#CCN(C)C)cnc2O[C@@H]1CN(C)C(=O)c1ccc2c(c1)OCO2	nt	-18	nt	1	-5	2[16.7 µM]	nt	nt
CNC(=O)C[C@H]1CC[C@@H]2[C@@H](COc3ccc(NC(=O)Nc4ccc(F)c(F)c4)cc3C(=O)N2C)O1	nt	nt	8[16.7 µM]	-20*	10	19[16.7 µM]	nt	?
O=C(CN1CCN(C(c2ccccc2)c2ccccc2)CC1)N1CCOCC1	1	nt	0	5	0	nt	nt	nt
COCc1cc(C)nc(SCC[N+](C)(C)CC(=O)c2ccc(Br)cc2)c1C#N	-3	nt	nt	-30*	-8	-17	nt	-16
CC(C)Oc1cccc(C(=O)C2CCCN(Cc3ccc4nonc4c3)C2)c1 (stereo not given)	5	0	nt	-29*	0	14	?	nt
O=S(=O)(Nc1cccc(-c2ccc(N3CCCCCC3)nn2)c1)c1ccc(F)cc1	9	-28	3	-21*	-3	-53	nt	?
Cc1c(NC(=O)c2cc3ccccc3o2)c(=O)n(-c2ccccc2)n1C	1	nt	2	nt	nt	13	nt	nt
O=C(Cc1cccnc1)N1CC(=O)N2[C@H](CO)[C@@H](c3ccc(C#CC4CC4)cc3)[C@H]2C1	nt	5	nt	0	9	nt	nt	nt
COc1ccc(S(=O)(=O)N2CC[C@@H]3[C@H]2c2cc(C#Cc4ccccc4OC)ccc2N[C@@H]3CO)cc1	nt	1	15[16.7 µM]	2	-7	nt	nt	nt
Cc1ccc(S(=O)(=O)N2CCC3(CC2)OCCN3S(=O)(=O)c2cccs2)cc1	-1	9	?	-8	-1	0	nt	nt
N#Cc1cccc(-c2ccc3c(c2)[C@@H]2[C@@H](CCN2S(=O)(=O)c2cccc(F)c2)[C@@H](CO)N3)c1	nt	9	-3[16.7 µM]	-9	-15	nt	nt	nt
SMILES	Vif imaging	FN deposit inh	miR-122 sensor	rRNA inh HTS	S100A4 MyoIIA	HIV Env fusion	AID977621	AID977628
COC(=O)c1ccc(OCC(=O)c2ccccc2OC)cc1	1	-9	3	-23*	-2	-102	3.2	-7
Cc1ccc(NC(=O)CN(C)S(=O)(=O)c2cccc3cccnc23)cc1F	-2	6	nt	-28*	-1	10	-7.4	nt
C[C@H]1CN([C@@H](C)CO)S(=O)(=O)c2ccc(Br)cc2O[C@@H]1CN(C)C(=O)c1cnccn1	nt	-7	-4[16.7 µM]	2	-7	-6[16.7 µM]	nt	nt
Cc1cc(SCC(=O)c2cccs2)n2nc(C)c(-c3ccc(Cl)cc3)c2n1	8	4	nt	-31*	3	12	-1.6	-1.9
Nc1nn(-c2ccccc2)nc1C(=O)OCc1ccccc1F	8	nt	nt	nt	nt	nt	nt	nt
O=C1Nc2ccccc2OCc2cn(nn2)CC[C@H]1Cc1ccc(-c2ccccc2)cc1	nt	1	nt	-9	nt	nt	nt	nt
Cc1ccc(-n2nc(C)c3c(C)c(CCC(=O)O)c(C)nc32)cc1C	-15	-1	4	-26*	-17	6	-15	nt
Cc1ccc(S(=O)(=O)Nc2ccc3c(c2)C(=O)N([C@@H](C)CO)C[C@@H](C)[C@H](CN(C)C(=O)c2ccccc2)OCCCC[C@@H](C)O3)cc1	nt	-4	-8[16.7 µM]	-23*	-3	8[16.7 µM]	8.2	1.2
CCC(=O)Nc1ccc2c(c1)C(=O)N(C)C[C@@H](OC)[C@H](C)CN(C(=O)COC)[C@@H](C)CO2	nt	-9	nt	3	-24	nt	nt	nt
O=C(C[n+]1cc(-c2ccc(F)cc2)n2c1CCC2)c1cccs1	-2	-4	1	-16*	-6	-62	0.92	2.6
COCC(=O)Nc1ccc2c(c1)C(=O)N(C)[C@@H]1CC[C@H](CC(=O)NCc3ccccc3Cl)O[C@@H]1CO2	nt	2	42[16.7 µM]	1	nt	29[16.7 µM]	nt	nt
CCOC(=O)c1cc2nc(-c3ccccc3)cc(C)n2n1	-2	6	nt	-29*	-5	-35	-19	?
